Source: ChEMBL document CHEMBL3414541, “Discovery of new thienopyrimidinone derivatives displaying antimalarial properties toward both erythrocytic and hepatic stages of Plasmodium” (Eur J Med Chem, 2015)
Activity calls are given as the source filed them. The rule behind the calls is not given here.

Columns and labels:
HepG2 = assay: (§1) Cytotoxicity against human HepG2 cells assessed as cell viability after 72 hrs by MTT assay; format: cell-based; details: hepg2, 72 h
Outline: (§2)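 Cells were kept in RPMI with 10% FBS. 5×10^3 cells/well were settled 24 h, then exposed to compound from DMSO (final <0.5%): CHO for 24 h, HepG2 for 72 h, in duplicate. Wells were checked for precipitate. MTT was added for 2 h at 37 °C, formazan dissolved in DMSO, and A570 read (630 nm reference). Viability is % of untreated cells; CC50 from non-linear regression, mean of three experiments.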

Plasmodium falciparum [1] = assay: Antiplasmodial activity against multi-drug resistant Plasmodium falciparum K1 infected in human erythrocytes assessed as parasite growth inhibition after 72 hrs by SYBR Green I dye-based fluorescence assay; format: functional, organism-based
Salmonella typhimurium [2] = assay: Mutagenicity in Salmonella typhimurium TA97A at 2.5 mM after 1 hr by Ames test in absence of S9 fraction; format: toxicity, organism-based; details: salmonella enterica subsp. enterica serovar typhimurium, 2500 µM
Outline: (§3)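 Tester strains were grown overnight in nutrient broth. 0.1 mL culture was incubated 1 h at 37 °C with shaking with compound (2.5–25 mM DMSO solutions), with or without 4% S9 mix. Top agar was added and the mix plated on Vogel-Bonner agar. Revertants were counted after 48 h at 37 °C in the dark. A twofold rise over spontaneous revertants counts as mutagenic.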

Salmonella typhimurium [3] = assay: Mutagenicity in Salmonella typhimurium TA100 at 2.5 mM after 1 hr by Ames test in absence of S9 fraction; format: toxicity, organism-based; details: salmonella enterica subsp. enterica serovar typhimurium, 2500 µM; outline: as §3
Plasmodium falciparum [4] = assay: Antiplasmodial activity against multi-drug resistant Plasmodium falciparum K1 infected in human erythrocytes assessed as depolarization of mitochondrial membrane at IC50 after 20 mins by flow cytometric analysis; format: functional, organism-based
[5] = as §1; format: cell-based; details: HepG2 cells; outline: as §2
[6] = Selectivity index, ratio of CC50 for human HepG2 cells to IC50 for multi-drug resistant Plasmodium falciparum K1 infected in human erythrocytes
[7] = Inhibition of Plasmodium falciparum DHFR after 48 hrs
Outline: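 Recombinant S. cerevisiae whose own DHFR is replaced by the P. falciparum DHFR domain was used. 1×10^4 cells were grown in YEPD with compound from DMSO (final <0.5%) at 30 °C for 48 h, in duplicate. Growth was read as A660. IC50 (50% growth inhibition) came from non-linear regression.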

[8] = Cytotoxicity against human HepG2 cells expressing CD81 assessed as cell viability after 72 hrs by CellTiter-glo assay; format: cell-based
Plasmodium yoelii = assay: Antiplasmodial activity against liver stage of Plasmodium yoelii 17X NL sporozoites infected in human HepG2 cells expressing CD81 after 48 hrs by DAPI staining-based immunofluorescence analysis; format: functional, organism-based; details: HepG2, 48 h
Outline: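 HepG2/CD81 cells were grown in D-MEM with 10% FBS. 25×10^3 cells/well went on collagen-coated wells; after 24 h they received compound and 5000 P. yoelii sporozoites together, then were spun 900 × g for 10 min at 4 °C. Treatment was renewed at 3 h and 24 h. At 48 h cells were methanol-fixed, stained with anti-HSP70 immunofluorescence, and parasites counted by microscopy. IC50 is 50% fewer parasites than in 0.5% DMSO controls.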

[9] = Selectivity index, ratio of CC50 for human HepG2 cells expressing CD81 to IC50 for liver stage of Plasmodium yoelii 17X NL sporozoites infected in human HepG2 cells expressing CD81; format: functional
[10] = Genotoxicity in DNA (unknown origin) incubated for 24 hrs in dark condition by methyl green displacement assay
Outline: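 DNA-methyl green (4 mg in 20 mL 0.05 M Tris-HCl pH 7.5 with 7.5 mmol/L MgSO4) was shaken 24 h at 37 °C. It was then added to compound from DMSO (final <0.5%). A630 was read, and read again after 24 h at room temperature in the dark. DC50 is the concentration displacing 50% of methyl green.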

Plasmodium falciparum [11] = assay: Antiplasmodial activity against multi-drug resistant Plasmodium falciparum K1 infected in human erythrocytes assessed as parasite growth inhibition after 72 hrs by SYBR Green I dye-based fluorescence assay in presence of ascorbic acid; format: functional, organism-based; details: K1, 72 h
Outline: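 Same SYBR Green I 72 h growth assay on the K1 strain (2% haematocrit, 1% parasitaemia, 37 °C, 6% CO2/14% O2/80% N2, DMSO <0.5%), with 800 µM ascorbic acid in the medium as radical trap. Duplicates; artesunate as positive control; IC50 derived.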

[12] = Plasmodium falciparum, K1, 72 h, read-out: IC50

Row | Compound | CC50 at 72 h [5] | IC50 (Plasmodium falciparum [1]; [12]) | further results
1 | CCN(CC)c1nc2cc(-c3ccc(C)cc3)sc2c(=O)[nH]1 |  |  | CC50 (HepG2): ND(Insoluble); IC50 (Plasmodium falciparum [1]): ND(Insoluble)
2 | [N-]=[N+]=[N-].[Na+] [SODIUM AZIDE] |  |  | Activity (Salmonella typhimurium [2]): Toxic; Activity (Salmonella typhimurium [3]): Toxic
3 | Cc1ccc(-c2cc3nc(NC(C)(C)C)[nH]c(=O)c3s2)cc1 |  |  | Activity (Plasmodium falciparum [4]): inactive
4 | CC(C)(C)Nc1nc2c(-c3ccc(F)cc3)csc2c(=O)[nH]1 | 2.3 µM | > 5 µM | 
5 | Cc1ccc(-c2ccc3c(=O)[nH]c(NC(C)(C)C)nc3c2)cc1 | 0.98 µM | > 5 µM | Ratio CC50/IC50 [6]: <5.1
6 | Cc1ccc(-c2ccc3nc(NC(C)(C)C)[nH]c(=O)c3c2)cc1.Cl | 0.49 µM | > 5 µM | Ratio CC50/IC50 [6]: <10.2
7 | CC(C)Nc1nc2c(-c3ccc(F)cc3)csc2c(=O)[nH]1 | > 15.6 µM | > 5 µM | 
8 | CCc1nc(N)nc(N)c1-c1ccc(Cl)cc1 [PYRIMETHAMINE] |  |  | IC50 [7]: 2.8 µM
9 | Cc1ccc(-c2cc3nc(NCc4ccccc4Cl)[nH]c(=O)c3s2)cc1 | 32.6 µM | > 5 µM | 
10 | Cc1ccc(-c2cc3nc(NC(C)c4ccccc4)[nH]c(=O)c3s2)cc1 (configuration not stated) | 9.2 µM | > 5 µM | 
11 | CC(C)(C)Nc1nc2ccsc2c(=O)[nH]1 | 8.4 µM | > 5 µM | 
12 | Cc1ccc(-c2csc3c(=O)[nH]c(NC(C)C)nc23)cc1 | 8.8 µM | 2.7 µM | Ratio CC50/IC50 [6]: 3
13 | Cc1ccccc1-c1cc2nc(NC(C)(C)C)[nH]c(=O)c2s1 | 4 µM | 1.7 µM | Ratio CC50/IC50 [6]: 2
14 | CCCNc1nc2cc(-c3ccc(C)cc3)sc2c(=O)[nH]1 | > 62.5 µM | > 5 µM | 
15 | CC(C)Nc1nc2c(-c3ccc(Br)cc3)csc2c(=O)[nH]1 | 6.5 µM | > 5 µM | 
16 | C[C@@H]1CC[C@H]2[C@@H](C)C(=O)O[C@@H]3O[C@@]4(C)CC[C@@H]1[C@]32OO4 [ARTEMISININ] |  |  | CC50 at 72 h [8]: > 10 µM; IC50 (Plasmodium yoelii): > 10 µM
17 | CC(C)(C)Nc1nc2cc(-c3ccc(Br)cc3)sc2c(=O)[nH]1 | 1.4 µM | > 5 µM | 
18 | CCCCN(C)c1nc2cc(-c3ccc(C)cc3)sc2c(=O)[nH]1 | 3 µM | > 5 µM | 
19 | COc1cc(NC(C)CCCN)c2ncccc2c1 (configuration not stated) [PRIMAQUINE] |  |  | Ratio CC50/IC50 [9]: 5.3; CC50 at 72 h [8]: 6.1 µM; IC50 (Plasmodium yoelii): 1.16 µM
20 | CC(C)(C)Nc1nc2cc(-c3ccc(F)cc3)sc2c(=O)[nH]1 | 5.1 µM | > 5 µM | 
21 | Cc1cccc(-c2cc3nc(NC(C)(C)C)[nH]c(=O)c3s2)c1 | 14.1 µM | 3.6 µM | Ratio CC50/IC50 [6]: 3
22 | CCCCCCNc1nc2cc(-c3ccc(C)cc3)sc2c(=O)[nH]1 | 10.6 µM | > 5 µM | 
23 | CC(C)Nc1nc2cc(-c3ccc(Br)cc3)sc2c(=O)[nH]1 | 13.4 µM | 1.7 µM | Ratio CC50/IC50 [6]: 9
24 | CC(C)Nc1nc2ccsc2c(=O)[nH]1 | 23.9 µM | > 5 µM | 

Row | Compound | CC50 at 72 h [5] | IC50 (Plasmodium falciparum [1]; [12]) | further results
25 | CCCCN(CCCC)c1nc2cc(-c3ccc(C)cc3)sc2c(=O)[nH]1 |  |  | CC50 (HepG2): ND(Insoluble); IC50 (Plasmodium falciparum [1]): ND(Insoluble)
26 | CC(C)(C)Nc1nc2cc(-c3ccccc3)sc2c(=O)[nH]1 | 12.5 µM | 1 µM | Ratio CC50/IC50 [6]: 10
27 | CCCCNc1nc2cc(-c3ccc(C)cc3)sc2c(=O)[nH]1 | 6 µM | > 5 µM | 
28 | CC(C)Nc1nc2cc(-c3ccc(Cl)cc3)sc2c(=O)[nH]1 | > 15.6 µM | 0.6 µM | Ratio CC50/IC50 [6]: >26
29 | CCCN(CCC)c1nc2cc(-c3ccc(C)cc3)sc2c(=O)[nH]1 |  |  | CC50 (HepG2): ND(Insoluble); IC50 (Plasmodium falciparum [1]): ND(Insoluble)
30 | CCCCCCCNc1nc2cc(-c3ccc(C)cc3)sc2c(=O)[nH]1 | 6.8 µM | > 5 µM | 
31 | CCCCCNc1nc2cc(-c3ccc(C)cc3)sc2c(=O)[nH]1 | 4.2 µM | > 5 µM | 
32 | Cc1ccc(-c2cc3nc(N)[nH]c(=O)c3s2)cc1 |  |  | CC50 (HepG2): ND(Insoluble); IC50 (Plasmodium falciparum [1]): ND(Insoluble)
33 | COc1ccc(-c2csc3c(=O)[nH]c(NC(C)C)nc23)cc1 | 27.8 µM | > 5 µM | 
34 | COc1cccc2c1C(=O)c1c(O)c3c(c(O)c1C2=O)C[C@@](O)(C(C)=O)C[C@@H]3O[C@H]1C[C@H](N)[C@H](O)[C@H](C)O1 [DAUNORUBICIN] |  |  | DC50 [10]: 1 µM
35 | CC(C)Nc1nc2c(-c3ccc(Cl)cc3)csc2c(=O)[nH]1 | 7.1 µM | > 5 µM | 
36 | Cc1ccc(-c2csc3c(=O)[nH]c(NC(C)(C)C)nc23)cc1 | 1.4 µM | > 5 µM | 
37 | O=C1C(O)=C([C@H]2CC[C@H](c3ccc(Cl)cc3)CC2)C(=O)c2ccccc21 [ATOVAQUONE] | > 15.6 µM |  | CC50 at 72 h [8]: 9.5 µM; IC50 (Plasmodium yoelii): 0.009 µM
38 | CCCCCCC(C)Nc1nc2cc(-c3ccc(C)cc3)sc2c(=O)[nH]1 (configuration not stated) | 19.4 µM | > 5 µM | 
39 | C[C@H]1[C@H](OC(=O)CCC(=O)O)O[C@@H]2O[C@@]3(C)CC[C@H]4[C@H](C)CC[C@@H]1[C@@]24OO3 [ARTESUNATE] |  |  | IC50 (Plasmodium falciparum [11]): 0.7 µM
40 | CC1(C)N=C(N)N=C(N)N1c1ccc(Cl)cc1 [CYCLOGUANIL] |  |  | IC50 [7]: 5 µM
41 | CCN(CCCl)CCCNc1c2ccc(Cl)cc2nc2ccc(OC)cc12 |  |  | Activity (Salmonella typhimurium [2]): Toxic; Activity (Salmonella typhimurium [3]): Toxic
42 | Cc1ccc(-c2cc3nc(NCC(C)C)[nH]c(=O)c3s2)cc1 | 21.6 µM | > 5 µM | 
43 | COc1ccc(-c2cc3nc(NC(C)(C)C)[nH]c(=O)c3s2)cc1 | 32.3 µM | > 5 µM | 
44 | COc1ccc(-c2cc3nc(NC(C)C)[nH]c(=O)c3s2)cc1 | 27.1 µM | 0.5 µM | Ratio CC50/IC50 [6]: 136
45 | C[C@H]1c2cccc(O)c2C(=O)C2=C(O)[C@]3(O)C(=O)C(C(N)=O)=C(O)[C@@H](N(C)C)[C@@H]3[C@@H](O)[C@@H]21.O [DOXYCYCLINE] |  |  | Ratio CC50/IC50 [6]: 4
46 | CCCCCN(CCCCC)c1nc2cc(-c3ccc(C)cc3)sc2c(=O)[nH]1 |  |  | CC50 (HepG2): ND(Insoluble); IC50 (Plasmodium falciparum [1]): ND(Insoluble)
47 | CCC(CC)Nc1nc2cc(-c3ccc(C)cc3)sc2c(=O)[nH]1 | 101 µM | > 5 µM | 
48 | CC(C)Nc1nc2cc(-c3ccc(F)cc3)sc2c(=O)[nH]1 | > 25 µM | 0.5 µM | Ratio CC50/IC50 [6]: >66
